What is called IC50 is the point on the concentration scale where inhibition reaches its midpoint. Usually Ki stands for the equilibrium dissociation constant of an inhibitor or competing ligand from its target.

Experiment [1] is described as follows: Inhibition of Saccharomyces cerevisiae alpha-glucosidase using p-nitrophenyl-alpha-D-glucopyranoside as substrate preincubated for 10 mins followed by substrate addition measured after 30 mins by microplate reader analysis. In outline: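 α-Glucosidase 0.1 U/mL and p-NPG 1.0 mM in 0.1 M potassium phosphate pH 6.7; samples in DMSO. Inhibitor preincubated with enzyme 10 min at 37 °C, substrate added, 30 min at 37 °C, stopped with 1 M Na2CO3; absorbance 405 nm with blank correction. Five concentrations, triplicate; IC50 as mean ± SEM of three independent experiments.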

The subject of experiment [2] is Mus musculus. The experiment can be described thus: Hypoglycemic effect in Kunming mouse assessed as reduction in fasting blood glucose level at 10 mg/kg, po measured at 1.5 to 9 hrs post dose by glucometry analysis. It counts as functional, organism-based. In outline: (§1)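 Fasted normal Kunming mice (4–6 weeks) given single oral dose suspended in 0.5 % CMC–Na; control group received vehicle only. Tail-vein glucose measured by glucometer at 0, 1.5, 3, 5, 7 and 9 h after administration. Six mice per group; mean ± SEM, one-way ANOVA followed by Tukey's or Dunnett's test versus control.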

The subject of experiment [3] is Mus musculus. The experiment can be described thus: Hypoglycemic effect in Kunming mouse model of STZ-induced diabetes assessed as reduction in fasting blood glucose level at 10 mg/kg, po measured at 1.5 to 9 hrs post dose by glucometry analysis. It counts as functional, organism-based. The procedure, abridged: (§2)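 STZ-diabetic Kunming mice (single i.p. streptozotocin 100 mg/kg in citrate buffer pH 4.5, fasting; glucose checked day 7), fasted, dosed orally in 0.5 % CMC–Na with vehicle-only controls. Tail-vein glucometer readings at 0, 1.5, 3, 5, 7 and 9 h post-dose; percent change relative to vehicle group. n = 6; mean ± SEM, one-way ANOVA with post-hoc test.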

The nature of experiment [4]: Competitive inhibition of Saccharomyces cerevisiae alpha-glucosidase using p-nitrophenyl-alpha-D-glucopyranoside as substrate by Lineweaver-Burk plot analysis. The procedure, abridged: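 Enzyme kinetics run with rising concentrations of 4-nitrophenyl α-D-glucopyranoside and of inhibitor; mode of inhibition assigned from Lineweaver–Burk plots under Michaelis–Menten kinetics.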

Experiment [5] has as its system Mus musculus. The experiment can be described thus: Antihyperglycemic effect in Kunming mouse assessed as reduction in postprandial blood glucose level at 50 and 100 mg/kg, po administered 30 mins before sucrose challenge measured after 30 to 90 mins by oral sucrose tolerance test. It counts as functional, organism-based. The procedure, abridged:
(§3)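 Male/female unspecified Kunming mice, 4–6 weeks old, fasted. Oral dosing suspended in 0.5 % CMC–Na (controls given vehicle alone); sucrose 3 g/kg orally 30 min later. Six mice per group; mean ± SEM, one-way ANOVA with Tukey's or Dunnett's test.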

The test system of experiment [6] is Mus musculus. The experiment can be described thus: Antihyperglycemic effect in Kunming mouse model of STZ-induced diabetes assessed as reduction in postprandial blood glucose level at 50 and 100 mg/kg, po administered 30 mins before sucrose challenge measured after 30 to 90 mins by oral sucrose tolerance test. It counts as functional, organism-based. In outline: (§4)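 Diabetes induced in Kunming mice (4–6 weeks) by single i.p. streptozotocin 100 mg/kg in citrate buffer pH 4.5 under fasting, glucose checked on day 7. Fasted mice dosed orally in 0.5 % CMC–Na (vehicle controls), then sucrose 3 g/kg orally after 30 min; tail-vein glucometer readings at 0–3.0 h post-load. n = 6; mean ± SEM, one-way ANOVA with post-hoc test.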

Experiment [7] concerns Mus musculus. The experiment can be described thus: Antihyperglycemic effect in Kunming mouse assessed as reduction in postprandial blood glucose level at 25 mg/kg, po administered 30 mins before sucrose challenge measured after 30 to 90 mins by oral sucrose tolerance test. It counts as functional, organism-based. The procedure, abridged:
as §3

The test system of experiment [8] is Mus musculus. The experiment can be described thus: Antihyperglycemic effect in Kunming mouse model of STZ-induced diabetes assessed as reduction in postprandial blood glucose level at 25 mg/kg, po administered 30 mins before sucrose challenge measured after 30 to 90 mins by oral sucrose tolerance test. It counts as functional, organism-based. The procedure, abridged:
as §4

Experiment [9] relates to Mus musculus. The experiment can be described thus: Hypoglycemic effect in Kunming mouse model of STZ-induced diabetes assessed as reduction in fasting blood glucose level at 100 mg/kg, po measured at 1.5 hrs post dose by glucometry analysis relative to control. It counts as functional. The arrangement: scale not given: the % may be the effect or the level left. In outline:
as §2

The subject of experiment [10] is Mus musculus. Put plainly: Hypoglycemic effect in Kunming mouse model of STZ-induced diabetes assessed as reduction in fasting blood glucose level at 100 mg/kg, po measured at 3 hrs post dose by glucometry analysis relative to control. The arrangement: scale not given: the % may be the effect or the level left. It counts as functional. The procedure, abridged: as §2

Experiment [11] relates to Mus musculus. The experiment can be described thus: Hypoglycemic effect in Kunming mouse model of STZ-induced diabetes assessed as reduction in fasting blood glucose level at 100 mg/kg, po measured at 5 hrs post dose by glucometry analysis relative to control. It counts as functional. Details: scale not given: the % may be the effect or the level left. In outline: as §2

Experiment [12] deals with Mus musculus. The experiment can be described thus: Hypoglycemic effect in Kunming mouse model of STZ-induced diabetes assessed as reduction in fasting blood glucose level at 100 mg/kg, po measured at 7 hrs post dose by glucometry analysis relative to control. It counts as functional. Details: scale not given: the % may be the effect or the level left. In outline: as §2

The subject of experiment [13] is Mus musculus. The experiment can be described thus: Hypoglycemic effect in Kunming mouse model of STZ-induced diabetes assessed as reduction in fasting blood glucose level at 100 mg/kg, po measured at 9 hrs post dose by glucometry analysis relative to control. It counts as functional. The arrangement: scale not given: the % may be the effect or the level left. In outline: as §2

The subject of experiment [14] is Mus musculus. The experiment can be described thus: Hypoglycemic effect in Kunming mouse model of STZ-induced diabetes assessed as reduction in fasting blood glucose level at 50 mg/kg, po measured at 1.5 hrs post dose by glucometry analysis relative to control. It counts as functional. The arrangement: scale not given: the % may be the effect or the level left. The procedure, abridged:
as §2

For experiment [15], the system named is Mus musculus. The experiment can be described thus: Hypoglycemic effect in Kunming mouse model of STZ-induced diabetes assessed as reduction in fasting blood glucose level at 50 mg/kg, po measured at 3 hrs post dose by glucometry analysis relative to control. It counts as functional. Details: scale not given: the % may be the effect or the level left. In outline:
as §2

The test system of experiment [16] is Mus musculus. The experiment can be described thus: Hypoglycemic effect in Kunming mouse model of STZ-induced diabetes assessed as reduction in fasting blood glucose level at 50 mg/kg, po measured at 5 hrs post dose by glucometry analysis relative to control. Details: scale not given: the % may be the effect or the level left. It counts as functional. The procedure, abridged: as §2

Experiment [17] deals with Mus musculus. Put plainly: Hypoglycemic effect in Kunming mouse model of STZ-induced diabetes assessed as reduction in fasting blood glucose level at 50 mg/kg, po measured at 7 hrs post dose by glucometry analysis relative to control. It counts as functional. Details: scale not given: the % may be the effect or the level left. The procedure, abridged: as §2
In experiment [18] the test system is Mus musculus. The experiment can be described thus: Hypoglycemic effect in Kunming mouse model of STZ-induced diabetes assessed as reduction in fasting blood glucose level at 50 mg/kg, po measured at 9 hrs post dose by glucometry analysis relative to control. It counts as functional. The arrangement: scale not given: the % may be the effect or the level left. In outline: as §2

In experiment [19] the test system is Mus musculus. The experiment can be described thus: Hypoglycemic effect in Kunming mouse assessed as reduction in fasting blood glucose level at 25 to 100 mg/kg, po measured at 1.5 to 9 hrs post dose by glucometry analysis. It counts as functional, organism-based. The procedure, abridged: as §1

Calls of active or inactive are those of the source. No cut-off for these calls is given here.

As to `O=c1c(O)c(-c2cc(O)c(OCCOCCOCCOCCO)c(O)c2)oc2cc(O)cc(O)c12`, the IC50 in experiment [1] amounted to 463 µM.

On to `O=c1c(O)c(-c2cc(O)c(OCCOCCO)c(O)c2)oc2cc(O)cc(O)c12`, for which it took 43.8 µM to reach half-maximal inhibition in [1] (IC50).

With `O=c1c(O)c(-c2cc(O)c(O)c(O)c2)oc2cc(O)cc(O)c12` [MYRICETIN], the IC50 in experiment [1] was 319 µM.

`O=c1c(O)c(-c2cc(O)c(OCCN(CCO)c3ccccc3)c(O)c2)oc2cc(O)cc(O)c12`: half-maximal inhibition in [1] (IC50) was put at 41.1 µM.

In [1], `C[C@@H]1O[C@@H](Oc2c(-c3cc(O)c(O)c(O)c3)oc3cc(O)cc(O)c3c2=O)[C@H](O)[C@H](O)[C@H]1O` came in with an IC50 of 838 µM.

As to `O=C1c2c(O)cc(O)cc2O[C@H](c2cc(O)c(O)c(O)c2)[C@H]1O` [AMPELOPSIN], in experiment [1], the midpoint of inhibition, the IC50, lay at 634 µM.

Compound `C[C@@H]1O[C@@H](O[C@@H]2[C@@H](O)[C@H](O)[C@H](O[C@H]3[C@H](O)[C@@H](O)C(O)O[C@@H]3CO)O[C@H]2CO)[C@@H](O)[C@H](O)[C@H]1N[C@H]1C=C(CO)[C@@H](O)[C@H](O)[C@H]1O` (stereo partly drawn) had an IC50 in experiment [1] of 720 µM.

Turning to `O=c1c(O)c(-c2cc(O)c(OCCO)c(O)c2)oc2cc(O)cc(O)c12`, in experiment [1], the IC50 stood at 84.5 µM.

Consider `O=c1c(O)c(-c2cc(O)c(OCCOCCOCCO)c(O)c2)oc2cc(O)cc(O)c12`, for which, in experiment [1], half-maximal inhibition (IC50) required 233 µM.

Regarding `COc1ccc(Cl)cc1C(=O)NCCc1ccc(S(=O)(=O)NC(=O)NC2CCCCC2)cc1`, the outcome in the experiment with Mus musculus [2] and in the experiment with Mus musculus [3] was Active.

In [1], `Cc1ccc(S(=O)(=O)N(CCO)CCOc2c(O)cc(-c3oc4cc(O)cc(O)c4c(=O)c3O)cc2O)cc1` registered an IC50 of 9.3 µM. Further, the Ki in experiment [4] came out at 10.3 µM. Moreover, the result in the experiment with Mus musculus [5] and in the experiment on Mus musculus [6] was Active. Also, the outcome in the experiment with Mus musculus [7], in the experiment with Mus musculus [8] and in the experiment on Mus musculus [19] was inactive. The Activity in the experiment with Mus musculus [9] was determined as 37%; in the experiment on Mus musculus [10], 45.1%; with Mus musculus [11], 60%; with Mus musculus [12] it was 65.4%; in the experiment on Mus musculus [13] it was 67.3%; in the experiment with Mus musculus [14] it was 27.8%. For the same compound, the Activity is given as 35.9% in the experiment with Mus musculus [15], 47.3% in the experiment on Mus musculus [16], 59.6% in the experiment on Mus musculus [17] and 61.5% with Mus musculus [18].

Values taken from ChEMBL document CHEMBL3769387, “α-Glucosidase inhibition and antihyperglycemic activity of flavonoids from Ampelopsis grossedentata and the flavonoid derivatives” (Bioorg Med Chem, 2016).
